Source: ChEMBL document CHEMBL4145675, “2-Phenylquinoline S. aureus NorA Efflux Pump Inhibitors: Evaluation of the Importance of Methoxy Group Introduction” (J Med Chem, 2018)
Values after ≈ are worked out from the molar mass of the structure shown. Active and inactive are the calls of the source. The rule behind the calls is not given here.

Experiments:
[1] = molecular target: T1, Quinolone resistance protein NorA (Staphylococcus aureus) (UniProt P0A0J7); test: Inhibition of NorA in Staphylococcus aureus SA-1199B expressing GrlA A116E mutant assessed as reduction in EtBr efflux at 50 uM incubated for 5 mins by fluorescence based assay
T1 sequence (whole entry): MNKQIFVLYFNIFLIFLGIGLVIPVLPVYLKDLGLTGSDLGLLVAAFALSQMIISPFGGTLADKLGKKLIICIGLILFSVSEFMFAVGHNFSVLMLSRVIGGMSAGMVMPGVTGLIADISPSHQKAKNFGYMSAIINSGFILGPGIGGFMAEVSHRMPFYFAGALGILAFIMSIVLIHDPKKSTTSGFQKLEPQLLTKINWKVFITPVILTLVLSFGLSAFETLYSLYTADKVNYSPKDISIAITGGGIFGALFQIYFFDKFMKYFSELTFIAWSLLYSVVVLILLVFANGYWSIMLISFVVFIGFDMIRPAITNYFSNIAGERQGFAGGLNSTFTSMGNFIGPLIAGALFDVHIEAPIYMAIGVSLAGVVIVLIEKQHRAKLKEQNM
Procedure, shortened: (§1)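 Cells were grown overnight in cation-supplemented Mueller-Hinton broth at 35 °C and subcultured to OD600 0.7–0.8. They were loaded at OD600 0.8 with 25 µM EtBr plus 100 µM CCCP (final) for 20 min at room temperature. Cells were then resuspended in fresh broth with or without compound, 50 µM for the single-point screen or a concentration series for IC50. Fluorescence (ex 485/em 645 nm) was read for 5 min. Inhibition was calculated from the fluorescence decrease versus untreated cells. Biological triplicate, each run twice.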

[2] = molecular target: Quinolone resistance protein NorA (Staphylococcus aureus, UniProt P0A0J7, A116E); test: Inhibition of NorA in Staphylococcus aureus SA-1199B expressing GrlA A116E mutant assessed as reduction in EtBr efflux incubated for 5 mins by fluorescence based assay; procedure, shortened: as §1
[3] = test system: Staphylococcus aureus; test: Antimicrobial activity against Staphylococcus aureus SA-1199B expressing wild type norA and co-expressing GrlA A116E mutant by microdilution method; type: organism-based; settings: in vivo
Procedure, shortened: (§2)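 CLSI broth microdilution MIC of the compound alone. Strains: SA-K1902 (norA deleted), SA-K2378 (SA-K1902 carrying norA plus its promoter on multicopy plasmid pCU1), SA-1199B (norA overexpressing, GrlA A116E).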

[4] = molecular target: T1, Quinolone resistance protein NorA (Staphylococcus aureus); test: Inhibition of NorA in Staphylococcus aureus SA-1199B expressing GrlA A116E mutant assessed as minimal potentiating drug concentration causing 8 fold reduction in ciprofloxacin MIC by microdilution method based Checkerboard assay
[5] = test system: Staphylococcus aureus; test: Synergistic potentiation of ciprofloxacin-induced antimicrobial activity against wild type Staphylococcus aureus ATCC 25923 at 0.78 to 100 ug/ml by microdilution method based Checkerboard assay; type: functional, organism-based
[6] = test system: Staphylococcus aureus; test: Synergistic potentiation of ciprofloxacin-induced antimicrobial activity against Staphylococcus aureus SA-1199 at 0.78 to 100 ug/ml by microdilution method based Checkerboard assay; type: functional, organism-based
[7] = molecular target: T1, Quinolone resistance protein NorA (Staphylococcus aureus); test: Inhibition of NorA in Staphylococcus aureus SA-1199B expressing GrlA A116E mutant assessed as synergistic potentiation of ciprofloxacin-induced antimicrobial activity at 0.78 to 100 ug/ml by microdilution method based Checkerboard assay
[8] = molecular target: T1, Quinolone resistance protein NorA (Staphylococcus aureus); test: Inhibition of NorA in Staphylococcus aureus SA-1199B expressing GrlA A116E mutant assessed as synergistic potentiation of ciprofloxacin-induced antimicrobial activity at 0.78 ug/ml by microdilution method based Checkerboard assay
[9] = test system: Staphylococcus aureus; test: Antimicrobial activity against Staphylococcus aureus ATCC 25923 by microdilution method; type: organism-based; settings: in vivo
Procedure, shortened: (§3)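 Broth microdilution MIC per CLSI guidelines. ATCC 25923 is norA wild-type. SA-1199B overexpresses norA and carries an A116E GrlA substitution.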

[10] = test system: Staphylococcus aureus; test: Antimicrobial activity against Staphylococcus aureus SA-1199B expressing wild type norA by microdilution method; type: organism-based; settings: in vivo; procedure, shortened: as §3
[11] = Cytotoxicity in human HepG2 cells assessed as reduction in cell viability incubated for 24 hrs by ATP bioluminescence assay; type: cell-based
Procedure, shortened: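 Cells were grown to confluence overnight in RPMI 1640 with 10% heat-inactivated fetal calf serum, penicillin and streptomycin. Monolayers were exposed for 24 h at 37 °C to scalar concentrations (0-250 µg/mL). Viability was read by ATP bioluminescence, each concentration in triplicate. CC50 is the concentration reducing cell number by 50% versus untreated controls.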

[12] = test system: Staphylococcus aureus; test: Antimicrobial activity against NorA deficient Staphylococcus aureus SA-K1902 by microdilution method; type: organism-based; settings: in vivo; procedure, shortened: as §2
[13] = test system: Staphylococcus aureus; test: Antimicrobial activity against NorA overexpressing Staphylococcus aureus SA-K2378 by microdilution method; type: organism-based; settings: in vivo; procedure, shortened: as §2
[14] = molecular target: T1, Quinolone resistance protein NorA (Staphylococcus aureus); test: Inhibition of NorA in Staphylococcus aureus SA-K2378 assessed as synergistic potentiation of ciprofloxacin-induced antimicrobial activity at 0.78 to 100 ug/ml by microdilution method based Checkerboard assay
[15] = test system: Staphylococcus aureus; test: Synergistic potentiation of ciprofloxacin-induced antimicrobial activity against norA deleted Staphylococcus aureus SA-K1902 at 0.78 to 100 ug/ml by microdilution method based Checkerboard assay; type: functional, organism-based
[16] = molecular target: T1, Quinolone resistance protein NorA (Staphylococcus aureus); test: Inhibition of NorA in Staphylococcus aureus SA-K2378 assessed as synergistic potentiation of ciprofloxacin-induced antimicrobial activity at 0.78 ug/ml by microdilution method based Checkerboard assay

Structure (SMILES)	inhibition [1] [%]	IC50 [2] [µM]	MIC [3] [µM]	Activity [4] [µg/mL]	synergistic potentiation of ciprofloxacin activity [5]	inhibition [6]	inhibition [7]	inhibition [8]	MIC [9] [µg/mL]	MIC [10] [µg/mL]	CC50 at 24 h [11] [µg/mL]	MIC [12] [µg/mL]	MIC [13] [µg/mL]	inhibition [14]	Activity [15]	fold change (FC) [16]
CCCOc1ccc(-c2cc(OCCN3CCCCCC3)c3cc(OC)cc(OC)c3n2)cc1	80.3	1.8	> 215	1.56	Active	Active	Active	Active	> 100	> 100	–	–	–	–	–	–
O=C(O)c1cn(C2CC2)c2cc(N3CCNCC3)c(F)cc2c1=O [CIPROFLOXACIN]	–	–	–	–	–	–	–	–	0.31 (≈ 0.936 µM)	0.63 (≈ 1.9 µM)	139 (≈ 418 µM)	0.31 (≈ 0.936 µM)	2.5 (≈ 7.54 µM)	–	–	–
CCCOc1ccc(-c2cc(OCCN3CCCCCC3)c3ccc(OC)cc3n2)cc1	91.3	4.9	212.3 (≈ 92.3 µg/mL)	3.13	Active	Active	Active	Active	> 100	100 (≈ 230 µM)	–	–	–	–	–	–
CCCOc1ccc(-c2cc(OCCN(CC)CC)c3ccccc3n2)cc1	–	–	> 241	12.5	–	–	–	–	100 (≈ 264 µM)	> 100	–	50 (≈ 132 µM)	–	Active	inactive	–
CCCOc1ccc(-c2cc(OCCN3CCc4cc(OC)c(OC)cc4C3)c3cc(OC)cc(OC)c3n2)cc1	86.7	3.8	45 (≈ 25.1 µg/mL)	3.13	Active	Active	Active	Active	25 (≈ 44.7 µM)	25 (≈ 44.7 µM)	–	25 (≈ 44.7 µM)	–	Active	inactive	8
COC(=O)[C@H]1[C@H]2C[C@@H]3c4[nH]c5cc(OC)ccc5c4CCN3C[C@H]2C[C@@H](OC(=O)c2cc(OC)c(OC)c(OC)c2)[C@@H]1OC [RESERPINE]	–	–	> 164	> 100	–	–	–	–	> 100	> 100	–	> 100	–	Active	inactive	–
CCCOc1ccc(-c2cc(OCCN3CCc4cc(OC)c(OC)cc4C3)c3ccc(OC)cc3n2)cc1	91	4.7	> 189	3.13	Active	Active	Active	Active	> 100	> 100	–	–	–	–	–	–
CCCOc1ccc(-c2cc(OCCN3CCCCC3)c3ccc(OC)cc3n2)cc1	100	4	238 (≈ 100 µg/mL)	3.13	Active	Active	Active	–	50 (≈ 119 µM)	> 100	71.5 (≈ 170 µM)	–	–	–	–	–
CCCOc1ccc(-c2cc(OCCN(CC)CC)c3c(OC)cccc3n2)cc1	96.5	9.4	30.6 (≈ 12.5 µg/mL)	3.13	Active	Active	Active	Active	12.5 (≈ 30.6 µM)	12.5 (≈ 30.6 µM)	–	–	–	–	–	–
CCCOc1ccc(-c2cc(OCCN(CC)CC)c3c(OC)cc(OC)cc3n2)cc1	93.1	2.8	> 228	1.56	Active	Active	Active	–	100 (≈ 228 µM)	> 100	–	25 (≈ 57 µM)	–	–	–	–
CCCOc1ccc(-c2cc(OCCN3CCCCC3)c3cc(OC)c(OC)cc3n2)cc1	92.1	3.9	> 222	3.13	Active	Active	Active	–	100 (≈ 222 µM)	> 100	–	–	–	–	–	–
CCCOc1ccc(-c2cc(OCCN(CC)CC)c3cc(OC)c(OC)cc3n2)cc1	95.4	4.1	> 228	50	Active	Active	Active	–	100 (≈ 228 µM)	> 100	–	–	–	–	–	–
CCCOc1ccc(-c2cc(OCCN(CC)CC)c3cc(OC)ccc3n2)cc1	99	4.7	122 (≈ 49.8 µg/mL)	6.25	Active	Active	Active	–	50 (≈ 122 µM)	50 (≈ 122 µM)	5 (≈ 12.2 µM)	–	–	–	–	–
CCCOc1ccc(-c2cc(OCCN3CCCCC3)c3cc(OC)cc(OC)c3n2)cc1	93.8	3.8	> 222	6.25	Active	Active	Active	–	100 (≈ 222 µM)	> 100	–	–	–	–	–	–
CCCOc1ccc(-c2cc(OCCN3CCc4cc(OC)c(OC)cc4C3)c3c(OC)cc(OC)cc3n2)cc1	86.5	1.6	179 (≈ 100 µg/mL)	< 100	Active	Active	Active	Active	100 (≈ 179 µM)	100 (≈ 179 µM)	–	–	–	Active	inactive	–
CCCOc1ccc(-c2cc(OCCN3CCCCCC3)c3cc(OC)ccc3n2)cc1	92.2	8.1	28.7 (≈ 12.5 µg/mL)	< 3.13	Active	Active	Active	–	12.5 (≈ 28.8 µM)	25 (≈ 57.5 µM)	–	–	–	–	–	–
CCCOc1ccc(-c2cc(OCCN(CC)CC)c3ccc(OC)cc3n2)cc1	100	4.7	> 245	6.25	Active	Active	Active	Active	50 (≈ 122 µM)	> 100	7.7 (≈ 18.8 µM)	25 (≈ 61.2 µM)	–	Active	inactive	16
